PP1 inh: counter-screen for PP5 inhibitors: inhibitors of human PP1-alpha | P62136 | purified PP1alpha, OMFP fluorescence | inhibition, % at 6.7 µM | actives 0.9% (n = 320,000);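 active = inhibition above the mean inhibition of all tested compounds plus 3 SD, computed separately for each screening campaign, cut at about 15% in these data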
p-CIP stab down: lowers stability of the mouse p/CIP coactivator protein; decrease of EGFP signal, % at 10 µM; F442A p/CIP-EGFP cells, EGFP fluorescence, 16 h; Q05BA5; actives 0.01% (n = 290,000);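 active = EGFP signal decrease of at least 30% at 10 µM or well 3 SD below plate mean, unless failing retest; inactive = the rest, including hits failing retest or dose response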
AI-2 QS mod: Vibrio harveyi AI-2 quorum sensing modulation; Vibrio harveyi JMH597 AI-2 luminescence/OD600 ratio, 9 h; active compounds read low; strain lacks LuxN and CqsS sensors; 0 = neutral-control median; activity change, % at 7.5 µM; actives 0.4% (n = 300,000); AID 2094; in the data active = activity change below about -75%, passing the limit was not always enough; inconclusive = no clear call, values can overlap the other calls;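 also: luminescence divided by OD600 gain over 9 h not by final OD600 alone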
UBC13 inh: human UBC13 polyubiquitination inhibition; UBC13 polyubiquitin chain formation, TR-FRET; AID 485273; inhibition, % at 20 µM; actives 0.47% (n = 330,000); P61088; in the data active = inhibition above about 45%, passing the limit was not always enough; inconclusive = no clear call, values can overlap the other calls
T cruzi repl: blocks replication of Trypanosoma cruzi. T. cruzi beta-gal in NIH3T3, luminescence, 90 h. inhibition, % (concentration not given with the values). actives 1.4% (n = 300,000);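 active = mean inhibition across valid replicates above about 55%, limit read from the data; inconclusive = mean below that limit but half or more replicates reach it; inactive = mean below it, under half of replicates reach it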;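 also: signal also drops with host cell toxicity which is not excluded here; higher percent means less beta-gal luminescence so fewer parasites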
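compound dosing = single 50 nL compound addition per well in DMSO | material = NIH/3T3 host cells with β-galactosidase reporter T. cruzi | input = 5,000 host fibroblasts per well | timing = ≥90 h infection period, 3 h prior cell attachment | read-out basis = percent inhibition of parasite-derived β-gal signal | detection = GalScreen β-gal luminescence, detergent lysis, 60 min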
A number is an active result. Only some compounds are listed: those with a hit (about 2.8% of all), similar ones and a draw of the others.

Screening Cc1ccc2nc(SCC(=O)Nc3cccc(F)c3)nc(=O)n2c1 returned PP1 inh inactive, AI-2 QS mod inactive, UBC13 inh inactive and T cruzi repl inactive.
For CC(=O)Nc1ccc(C(=O)Cn2nnc3ccccc3c2=O)cc1 the results were PP1 inh inactive, p-CIP stab down inactive, AI-2 QS mod inactive, UBC13 inh inactive and T cruzi repl inactive.
COc1cccc(CNc2ccc(N3CCCCC3)cc2)c1OC was read as PP1 inh inactive, p-CIP stab down inactive and UBC13 inh inactive.
`COc1cc(OC)c(OC)cc1/C=N/Nc1nc2ccccc2[nH]1` gave PP1 inh inactive, p-CIP stab down inactive, AI-2 QS mod inactive, UBC13 inh inactive and T cruzi repl inactive.
`Cc1ccc(Cn2c(=N)n(CC(O)COc3ccccc3)c3ccccc32)cc1` (stereo unspecified) gave PP1 inh inactive, p-CIP stab down inactive, AI-2 QS mod inactive, UBC13 inh inactive and T cruzi repl 58.9.
`COc1ccccc1CN1CCN(S(=O)(=O)c2ccc(C)cc2)CC1` gave PP1 inh inactive, AI-2 QS mod inactive, UBC13 inh inactive and T cruzi repl inactive.
`CCOc1ccccc1N=C1SC(CC(=O)Nc2ccc(OC)cc2OC)C(=O)N1CCC1=CCCCC1` (stereo unspecified) gave PP1 inh inactive, p-CIP stab down inactive, AI-2 QS mod inactive, UBC13 inh inactive and T cruzi repl 58.
Screening CCOc1ccccc1-n1ccn(CC(=O)Nc2ccc(Br)cc2F)c(=O)c1=O returned AI-2 QS mod inactive, UBC13 inh inactive and T cruzi repl inactive.
CCOC(=O)C(C(C)=O)C(c1ccc(OCCC(C)C)cc1)C(C(C)=O)C(=O)OCC (stereo unspecified) was read as PP1 inh inactive, p-CIP stab down inactive, AI-2 QS mod inactive, UBC13 inh inactive and T cruzi repl inactive.
CCCCN(C(=O)c1ccc(S(=O)(=O)N(CC)CC)cc1)c1c(N)n(CCC)c(=O)[nH]c1=O was read as PP1 inh inactive, p-CIP stab down inactive, AI-2 QS mod inactive, UBC13 inh inactive and T cruzi repl inactive.
`O=C(N/N=C\c1ccc([N+](=O)[O-])o1)C1COc2ccccc2O1` (stereo unspecified) gave PP1 inh inactive, p-CIP stab down inactive, AI-2 QS mod -87, UBC13 inh inactive and T cruzi repl 61.
COc1ccccc1C1C([N+](=O)[O-])=CC([N+](=O)[O-])=CN1C (stereo unspecified) was read as PP1 inh inactive, p-CIP stab down inactive, AI-2 QS mod inactive, UBC13 inh inactive and T cruzi repl inactive.
`C#CCOCCOCCOCCNc1nc(N2CCN(C(=O)[C@H](CCCCN)n3cc([C@@H](N)CO)nn3)CC2)nc(N2CCN(C(=O)[C@H](Cc3cc4ccccc4[nH]3)n3cc([C@@H](N)Cc4ccc(O)cc4)nn3)CC2)n1` gave PP1 inh inactive, p-CIP stab down inactive, AI-2 QS mod inactive, UBC13 inh 106 and T cruzi repl inactive.
c1ccc(CSC2=NNC(c3ccccn3)S2)cc1 (stereo unspecified) was read as PP1 inh inactive, p-CIP stab down inactive, AI-2 QS mod inactive, UBC13 inh inactive and T cruzi repl 63.
Screening O=C(Nc1cccnc1)c1ccc(-c2ccccc2)cc1 returned PP1 inh inactive, p-CIP stab down inactive, AI-2 QS mod inactive, UBC13 inh inactive and T cruzi repl inactive.
O=C1/C(=C\c2ccc3c(c2)OCO3)CCC/C1=C/c1ccc2c(c1)OCO2 was read as PP1 inh inactive, p-CIP stab down inactive, AI-2 QS mod inactive, UBC13 inh inactive and T cruzi repl inactive.
For c1ccc(-c2sc3ccccc3c2-c2ccc(OCCN3CCCC3)cc2)cc1 the results were UBC13 inh 81.6.
CCN(CC)c1ccc(/C=N/NC(=O)c2ccco2)cc1 was read as PP1 inh inactive, p-CIP stab down inactive, AI-2 QS mod inactive and T cruzi repl inactive.
N#CC1=C2N=C(N)c3ccccc3N2C2=C(C(=O)CCC2)C1c1ccc(F)cc1 (stereo unspecified) was read as PP1 inh inactive, p-CIP stab down inactive, AI-2 QS mod inactive, UBC13 inh inactive and T cruzi repl inactive.
O=C(C[n+]1cnn(CC(=O)c2ccc(Cl)cc2Cl)c1)c1ccc([N+](=O)[O-])cc1 was read as PP1 inh 17.1, p-CIP stab down inactive, AI-2 QS mod inactive and T cruzi repl inactive.
`O=C(C1=C[C@H](c2ccc(C(F)(F)F)cc2)C[C@H](OCc2ccc(CO)cc2)O1)N1CCN(Cc2ccc3c(c2)OCO3)CC1` gave PP1 inh inactive, p-CIP stab down inactive, AI-2 QS mod inactive, UBC13 inh inactive and T cruzi repl 65.
Screening CCOC(=O)Cn1nc(-c2ccc(Cl)cc2)ccc1=O returned PP1 inh inactive, p-CIP stab down inactive, AI-2 QS mod inactive, UBC13 inh inactive and T cruzi repl inactive.
Cc1ccc(C)c(S(=O)(=O)N2CCN(C(=O)CCCc3c[nH]c4ccccc34)CC2)c1 was read as PP1 inh inactive, AI-2 QS mod inactive, UBC13 inh inactive and T cruzi repl 64.
For COc1ccc(CNC(=O)C(=O)NCc2cccnc2)cc1 the results were PP1 inh inactive, p-CIP stab down inactive, AI-2 QS mod inactive, UBC13 inh inactive and T cruzi repl inactive.
Screening COc1ccc(NS(=O)(=O)c2ccc(C)c(C(=O)N(C)CC(=O)Nc3cccc(OC)c3)c2)cc1 returned PP1 inh inactive, AI-2 QS mod inactive, UBC13 inh inactive and T cruzi repl inactive.
For O=C(NCc1ccccc1Cl)C(=O)NCC(c1ccco1)N1CCOCC1 (stereo unspecified) the results were PP1 inh inactive, p-CIP stab down inactive, AI-2 QS mod inactive, UBC13 inh inactive and T cruzi repl inactive.
`Cc1cc(NC(=O)c2cccs2)no1` gave PP1 inh inactive, p-CIP stab down inactive, AI-2 QS mod inactive, UBC13 inh inactive and T cruzi repl inactive.
For CCOc1ccccc1N1CCN(c2ncnc3scc(-c4ccc(OC)cc4)c23)CC1 the results were PP1 inh inactive, p-CIP stab down inactive, AI-2 QS mod inactive, UBC13 inh inactive and T cruzi repl 61.
`O=C(Nc1cccc(-c2cn3cccnc3n2)c1)c1ccc(Br)o1` gave PP1 inh inactive, p-CIP stab down inactive, AI-2 QS mod inactive, UBC13 inh inactive and T cruzi repl 71.
Screening COc1ccc(/C=C(/CC(=O)NCc2ccc(Cl)cc2)c2nc3ccccc3s2)cc1 returned PP1 inh 15.5, p-CIP stab down inactive, AI-2 QS mod inactive, UBC13 inh inactive and T cruzi repl inactive.
For CCOC(=O)C1CCN(c2ncnc3c2c(-c2ccccc2)cn3-c2ccccc2)CC1 the results were PP1 inh inactive, p-CIP stab down inactive, AI-2 QS mod inactive, UBC13 inh inactive and T cruzi repl 59.
Screening CN(c1ccccc1)S(=O)(=O)c1ccc(C(=O)Nc2ccncc2)cc1 returned PP1 inh inactive, AI-2 QS mod inactive, UBC13 inh inactive and T cruzi repl 69.8.
